# Laboratory results taken from ChEMBL document CHEMBL5042469, “Unique Molecular Interaction with the Histone Deacetylase 6 Catalytic Tunnel: Crystallographic and Biological Characterization of a Model Chemotype” (J Med Chem, 2021).
# pIC50: −log10 of the molar value. The source made the active and inactive calls. The calls are words filed in the database; no cut-off is given here.
# What was measured:
# MV4-11 [1] = assay: Induction of apoptosis in human MV4-11 cells assessed as late apoptotic cells at 0.25 uM incubated for 15 mins by Annexin-V/FITC staining based FACS analysis (reference value: 4.17%); assay type: functional
# How it was run: (§1)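 MV4-11 cells were dosed, then washed twice in cold PBS and resuspended in binding buffer at 1×10^6 cells/mL. Cells were stained with FITC-annexin V and propidium iodide for 15 min in the dark, diluted with binding buffer and analysed by flow cytometry within 1 h. Quadrants: LL viable, LR early apoptotic, UR late apoptotic. Duplicate experiments averaged; DMSO control.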
# MV4-11 [2] = assay: Induction of ROS generation in human MV4-11 cells at 10 uM measured over 4 hrs by DCFDA staning based spectrophotometric analysis; assay type: functional, cell-based
# How it was run: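 MV4-11 cells were washed once in PBS and loaded with DCFDA (33 μM) for 30 min at 37 °C in the dark. Cells were then washed, resuspended in supplemental buffer and dosed with compound. Fluorescence (Ex/Em 485/535) was followed for up to 4 h against a DMSO control.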
# MV4-11 [3] = assay: Induction of apoptosis in human MV4-11 cells assessed as late apoptotic cells at 0.50 uM incubated for 15 mins by Annexin-V/FITC staining based FACS analysis (reference value: 4.17%); assay type: functional; details: dose 0.5 µM, 0.25 h; how it was run: as §1
# MV4-11 [4] = assay: Induction of apoptosis in human MV4-11 cells assessed as viable cells at 1 uM incubated for 15 mins by Annexin-V/FITC staining based FACS analysis (reference value: 35.53%); assay type: functional; details: MV4-11, 0.25 h, read-out: Activity; how it was run: as §1
# MV4-11 [5] = assay: Induction of apoptosis in human MV4-11 cells assessed as early apoptotic cells at 4 uM incubated for 15 mins by Annexin-V/FITC staining based FACS analysis (reference value: 0.70%); assay type: functional; details: 0.25 h; how it was run: as §1
# MV4-11 [6] = assay: Induction of apoptosis in human MV4-11 cells assessed as early apoptotic cells at 1 uM incubated for 15 mins by Annexin-V/FITC staining based FACS analysis (reference value: 0.70%); assay type: functional; details: 0.25 h; how it was run: as §1
# [7] = Kinetic solubility in pH 7.4 PBS buffer assessed as saturation concentration by HPLC analysis; assay type: physicochemical
# Histone deacetylase 7 = Histone deacetylase 7 (Homo sapiens, UniProt Q8WUI4); assay: Inhibition of full length human HDAC7 using FAM-labeled acetylated peptide as substrate by electrophoretic mobility shift assay
# How it was run: (§2)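 Full-length human HDAC isoform enzymatic assay by electrophoretic mobility shift, using a FAM-labelled acetylated peptide substrate. […] Values are the mean of duplicate experiments with 95% confidence intervals.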
# Ramos = assay: Anti-proliferative activity against human Ramos cells assessed as cell viability measured after 72 hrs by Cell-Titer assay; assay type: functional, cell-based
# How it was run: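 Cells were plated in 96-well plates and received compound or vehicle (0.5% DMSO) 24 h later. CellTiter-Blue was added at 72 h and fluorescence read at 560/590 nm. IC50 derived by non-linear regression.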
# MV4-11 [8] = assay: Induction of apoptosis in human MV4-11 cells assessed as early apoptotic cells at 0.50 uM incubated for 15 mins by Annexin-V/FITC staining based FACS analysis (reference value: 0.70%); assay type: functional; details: dose 0.5 µM, 0.25 h; how it was run: as §1
# MV4-11 [9] = assay: Induction of apoptosis in human MV4-11 cells assessed as early apoptotic cells at 0.25 uM incubated for 15 mins by Annexin-V/FITC staining based FACS analysis (reference value: 0.70%); assay type: functional; how it was run: as §1
# MV4-11 [10] = assay: Induction of apoptosis in human MV4-11 cells assessed as late apoptotic cells at 4 uM incubated for 15 mins by Annexin-V/FITC staining based FACS analysis (reference value: 4.17%); assay type: functional; details: 0.25 h; how it was run: as §1
# MV4-11 [11] = assay: Induction of apoptosis in human MV4-11 cells assessed as late apoptotic cells at 1 uM incubated for 15 mins by Annexin-V/FITC staining based FACS analysis (reference value: 4.17%); assay type: functional; details: 0.25 h; how it was run: as §1
# [12] = molecular target: Polyamine deacetylase HDAC10 (Homo sapiens, UniProt Q969S8); assay: Inhibition of full length human HDAC10 using FAM-labeled acetylated peptide as substrate by electrophoretic mobility shift assay; how it was run: as §2
# MV4-11 [13] = assay: Induction of apoptosis in human MV4-11 cells assessed as viable cells at 2 uM incubated for 15 mins by Annexin-V/FITC staining based FACS analysis (reference value: 35.53%); assay type: functional; details: MV4-11, 0.25 h, read-out: Activity; how it was run: as §1
# [14] = Stability in human whole blood assessed as compound remaining measured after 60 mins; assay type: ADME, tissue-based; details: read-out: Stability
# MV4-11 [15] = assay: Induction of apoptosis in human MV4-11 cells assessed as early apoptotic cells at 2 uM incubated for 15 mins by Annexin-V/FITC staining based FACS analysis (reference value: 0.70%); assay type: functional; details: 0.25 h; how it was run: as §1
# [16] = Cmax in Balb/c mouse at 50 mg/kg, ip by LC-MS/MS analysis; assay type: ADME, organism-based; parameters: route intraperitoneal, dose 50 mg/kg; details: in vivo
# How it was run: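 Male BALB/c mice received a single intraperitoneal dose from a 50 mg/mL solution in 5% DMSO, 30% PEG400, 1% Tween80 and 64% saline. Blood was collected at several time points and the compound quantified by triple-quadrupole LC-MS/MS.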
# [17] = Stability in mouse plasma assessed as compound remaining measured after 30 mins; assay type: ADME, cell-free; details: read-out: Stability
# MV4-11 [18] = assay: Induction of apoptosis in human MV4-11 cells assessed as late apoptotic cells at 4 uM incubated for 15 mins by Annexin-V/FITC staining based FACS analysis (reference value: 4.36%); assay type: functional; details: 0.25 h; how it was run: as §1
# MV4-11 [19] = assay: Induction of apoptosis in human MV4-11 cells assessed as early apoptotic cells at 2 uM incubated for 15 mins by Annexin-V/FITC staining based FACS analysis (reference value: 7.28%); assay type: functional; details: 0.25 h; how it was run: as §1
# MV4-11 [20] = assay: Induction of apoptosis in human MV4-11 cells assessed as viable cells at 0.25 uM incubated for 15 mins by Annexin-V/FITC staining based FACS analysis (reference value: 84.58%); assay type: functional; details: MV4-11, 0.25 h, read-out: Activity; how it was run: as §1
# MV4-11 [21] = assay: Induction of apoptosis in human MV4-11 cells assessed as late apoptotic cells at 2 uM incubated for 15 mins by Annexin-V/FITC staining based FACS analysis (reference value: 4.36%); assay type: functional; details: 0.25 h; how it was run: as §1
# MV4-11 [22] = assay: Induction of apoptosis in human MV4-11 cells assessed as viable cells at 4 uM incubated for 15 mins by Annexin-V/FITC staining based FACS analysis (reference value: 84.58%); assay type: functional; details: MV4-11, 0.25 h, read-out: Activity; how it was run: as §1
# MV4-11 [23] = assay: Induction of apoptosis in human MV4-11 cells assessed as early apoptotic cells at 4 uM incubated for 15 mins by Annexin-V/FITC staining based FACS analysis (reference value: 7.28%); assay type: functional; details: 0.25 h; how it was run: as §1
# MV4-11 [24] = assay: Induction of apoptosis in human MV4-11 cells assessed as late apoptotic cells at 0.50 uM incubated for 15 mins by Annexin-V/FITC staining based FACS analysis (reference value: 4.36%); assay type: functional; details: dose 0.5 µM, 0.25 h; how it was run: as §1
# MV4-11 [25] = assay: Induction of apoptosis in human MV4-11 cells assessed as viable cells at 0.50 uM incubated for 15 mins by Annexin-V/FITC staining based FACS analysis (reference value: 84.58%); assay type: functional; details: MV4-11, 0.25 h, read-out: Activity; how it was run: as §1
# MV4-11 [26] = assay: Induction of apoptosis in human MV4-11 cells assessed as early apoptotic cells at 0.50 uM incubated for 15 mins by Annexin-V/FITC staining based FACS analysis (reference value: 7.28%); assay type: functional; details: dose 0.5 µM, 0.25 h; how it was run: as §1
# MV4-11 [27] = assay: Induction of apoptosis in human MV4-11 cells assessed as early apoptotic cells at 1 uM incubated for 15 mins by Annexin-V/FITC staining based FACS analysis (reference value: 7.28%); assay type: functional; details: 0.25 h; how it was run: as §1
# Chain of Histone deacetylase 7 (Q8WUI4 whole entry, canonical isoform): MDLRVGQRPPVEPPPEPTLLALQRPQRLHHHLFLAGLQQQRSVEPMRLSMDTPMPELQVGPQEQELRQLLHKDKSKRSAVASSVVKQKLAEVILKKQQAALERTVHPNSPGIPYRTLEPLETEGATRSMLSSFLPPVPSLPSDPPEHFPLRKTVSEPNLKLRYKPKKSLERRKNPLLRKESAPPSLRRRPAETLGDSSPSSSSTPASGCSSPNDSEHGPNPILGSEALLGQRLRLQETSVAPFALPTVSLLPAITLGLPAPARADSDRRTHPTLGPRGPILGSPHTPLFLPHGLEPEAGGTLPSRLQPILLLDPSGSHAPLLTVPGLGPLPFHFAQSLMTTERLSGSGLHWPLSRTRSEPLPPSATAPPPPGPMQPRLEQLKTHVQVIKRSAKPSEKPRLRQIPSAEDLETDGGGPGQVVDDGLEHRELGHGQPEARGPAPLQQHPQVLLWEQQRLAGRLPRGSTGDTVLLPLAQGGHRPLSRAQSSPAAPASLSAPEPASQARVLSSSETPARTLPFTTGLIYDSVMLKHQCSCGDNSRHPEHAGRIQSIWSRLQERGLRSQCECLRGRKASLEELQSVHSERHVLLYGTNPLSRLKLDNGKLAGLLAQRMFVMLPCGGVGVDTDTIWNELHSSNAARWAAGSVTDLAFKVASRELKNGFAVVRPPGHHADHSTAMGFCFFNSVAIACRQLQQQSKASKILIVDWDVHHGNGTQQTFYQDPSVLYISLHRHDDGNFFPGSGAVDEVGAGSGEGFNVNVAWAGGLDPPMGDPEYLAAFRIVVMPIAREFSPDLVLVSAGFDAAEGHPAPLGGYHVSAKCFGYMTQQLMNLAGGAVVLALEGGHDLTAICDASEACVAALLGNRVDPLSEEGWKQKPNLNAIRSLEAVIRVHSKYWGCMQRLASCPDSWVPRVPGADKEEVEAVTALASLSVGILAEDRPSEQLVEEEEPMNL
# Chain of Polyamine deacetylase HDAC10 (Q969S8 whole entry): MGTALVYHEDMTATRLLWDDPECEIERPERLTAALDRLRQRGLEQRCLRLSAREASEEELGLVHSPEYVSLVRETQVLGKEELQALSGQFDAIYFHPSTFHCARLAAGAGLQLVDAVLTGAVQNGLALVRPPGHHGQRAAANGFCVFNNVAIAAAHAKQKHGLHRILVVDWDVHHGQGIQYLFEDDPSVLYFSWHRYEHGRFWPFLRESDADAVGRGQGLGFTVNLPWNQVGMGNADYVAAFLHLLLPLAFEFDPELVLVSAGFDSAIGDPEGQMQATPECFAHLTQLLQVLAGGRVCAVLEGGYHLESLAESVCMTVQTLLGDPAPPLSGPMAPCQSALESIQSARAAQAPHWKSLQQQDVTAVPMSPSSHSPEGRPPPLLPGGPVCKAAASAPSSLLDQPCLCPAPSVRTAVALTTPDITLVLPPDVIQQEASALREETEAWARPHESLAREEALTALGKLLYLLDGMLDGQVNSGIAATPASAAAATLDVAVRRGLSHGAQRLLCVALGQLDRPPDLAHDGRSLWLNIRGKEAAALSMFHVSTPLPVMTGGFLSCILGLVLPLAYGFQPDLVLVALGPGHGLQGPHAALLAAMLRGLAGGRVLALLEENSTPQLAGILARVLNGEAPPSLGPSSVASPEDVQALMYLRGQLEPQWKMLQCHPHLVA
smiles,measurement,setting,value
O=C(NO)c1ccc(CN(Cc2cccnc2)S(=O)(=O)c2cc(F)c(F)c(F)c2F)cc1,Activity,MV4-11 [1],3.29%
same,Activity,MV4-11 [2],Active
same,Activity,MV4-11 [3],5.46%
same,viability at 1 µM,MV4-11 [4],17.1%
same,Activity,MV4-11 [5],2.55%
same,Activity,MV4-11 [6],1.84%
same,Kinetic_solubility,[7],161.5 µM
same,pIC50,Histone deacetylase 7,5.14
same,pIC50,Ramos,6.52
same,Activity,MV4-11 [8],1.24%
same,Activity,MV4-11 [9],0.94%
same,Activity,MV4-11 [10],19.29%
same,Activity,MV4-11 [11],6.87%
same,pIC50,[12],6.24
same,viability at 2 µM,MV4-11 [13],9.59%
same,remaining at 1 h,[14],68.9%
same,Activity,MV4-11 [15],2.45%
same,Cmax,[16],95.1 ng/mL
same,remaining at 0.5 h,[17],79.8%
O=C(CCCCCCNC(=O)c1cnc(N(c2ccccc2)c2ccccc2Cl)nc1)NO [CITARINOSTAT],Activity,MV4-11 [18],15.54%
same,Activity,MV4-11 [19],27.95%
same,viability at 0.25 µM,MV4-11 [20],84.3%
same,Activity,MV4-11 [21],13.33%
same,viability at 4 µM,MV4-11 [22],40.9%
same,Activity,MV4-11 [23],38.98%
same,Activity,MV4-11 [24],5.77%
same,viability at 0.5 µM,MV4-11 [25],81.4%
same,Activity,MV4-11 [26],10.02%
same,Activity,MV4-11 [27],16.25%
